Values after ≈ are worked out from the molar mass of the structure shown. Active and inactive are the calls of the source. The rule behind the calls is not given here. Bounds are passed on as bounds.

Data set [1] relates to Cell membrane. As to the kind of experiment: Induction of cell membrane permeability Staphylococcus epidermidis clinical isolate 23 assessed as depolarized cells at 0.4 ug/ml by Texas Red-H/FITC-H staining based flow cytometry (reference value: 2.7%). The settings on record: dose 0.4 µg/ml. In kind it is subcellular. A digest of the protocol:
(§1)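 Membrane potential read by flow cytometry. Bacteria were stained with DiOC2, then exposed to the agent; red fluorescence marks polarized cells and green marks depolarized cells. CCCP served as the positive control and daptomycin as the depolarizing reference at 0.4 μg/mL. Test concentrations were 0.8, 1.6 and 3.125 μg/mL, with a 15 min exposure.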
A general note: In flow cytometry, cells or beads pass a laser one at a time.

Data set [2] has as its system Cell membrane. As to the kind of experiment: Induction of cell membrane permeability Staphylococcus epidermidis clinical isolate 23 assessed as residual polarized cells at 0.4 ug/ml by Texas Red-H/FITC-H staining based flow cytometry (reference value: 69.6%). The format is subcellular. The settings on record: dose 0.4 µg/ml. A digest of the protocol: as §1
The subject of data set [3] is Cell membrane. In words: Induction of cell membrane permeability Staphylococcus epidermidis clinical isolate 23 assessed as depolarized cells by Texas Red-H/FITC-H staining based flow cytometry (reference value: 2.7%). In kind it is subcellular. A digest of the protocol: as §1
Data set [4] relates to Cell membrane. In words: Induction of cell membrane permeability Staphylococcus epidermidis clinical isolate 23 assessed as residual polarized cells by Texas Red-H/FITC-H staining based flow cytometry (reference value: 69.6%). The format is subcellular. A digest of the protocol: as §1
For data set [5], the system named is Staphylococcus epidermidis. In words: Antibiofilm activity against Staphylococcus epidermidis clinical isolates assessed as eradication of existing biofilms measured after 24 hrs by confocal laser scanning microscopy analysis. The format is functional.
Data set [6] can be described thus: Selectivity index, ratio of IC50 for cytotoxicity against rat H9c2 cells to MIC for antibacterial activity against multidrug resistant Staphylococcus epidermidis clinical isolates. In kind it is toxicity, cell-based. The settings on record: read-out: Selectivity Index. A digest of the protocol: (§2)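 SI is IC50 divided by the mean MIC across clinical multidrug-resistant S. epidermidis isolates (81 strains). IC50 came from an MTT assay after 24 h treatment of H9c2 cardiomyocytes or BJ skin fibroblasts, n = 3. MIC was measured by broth microdilution.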

The nature of data set [7]: Selectivity index, ratio of IC50 for rat H9c2 cells to IC50 for human BJ cells. In kind it is toxicity. Particulars: H9c2 cells and BJ cells, read-out: Ratio IC50.
Data set [8] can be described thus: Selectivity index, ratio of IC50 for cytotoxicity against human BJ cells to MIC for antibacterial activity against multidrug resistant Staphylococcus epidermidis clinical isolates. In kind it is toxicity, cell-based. Particulars: read-out: Selectivity Index. A digest of the protocol:
as §2

Data set [9] deals with Staphylococcus epidermidis. In words: Antibiofilm activity against Staphylococcus epidermidis clinical isolates assessed as inhibition of biofilm formation measured after 24 hrs by confocal laser scanning microscopy analysis. The format is functional.
The next data set concerns Escherichia coli. In words: Antibacterial activity against Escherichia coli ATCC 25922 assessed as inhibition of bacterial growth by broth microdilution method. In kind it is functional. In general terms: In broth dilution the organism is exposed to a series of concentrations in liquid medium.
The next data set has as its system Pseudomonas aeruginosa. As to the kind of experiment: Antibacterial activity against Pseudomonas aeruginosa ATCC 27853 assessed as inhibition of bacterial growth by broth microdilution method. The format is functional.
The test system of another data set is Acinetobacter baumannii. In words: Antibacterial activity against Acinetobacter baumannii ATCC 19606 assessed as inhibition of bacterial growth by broth microdilution method. The format is functional.
Data set [10] concerns Staphylococcus epidermidis. As to the kind of experiment: Antibacterial activity against multidrug-resistant and biofilm producer Staphylococcus epidermidis ATCC 35984 assessed as inhibition of bacterial growth by broth microdilution method. In kind it is functional. A digest of the protocol: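 Preliminary MIC screen by broth microdilution against three reference strains (methicillin-susceptible, multidrug-resistant/biofilm-producing S. epidermidis, and biofilm-producing S. aureus); MIC reported in μg/mL.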

For data set [11], the system named is Cell membrane. As to the kind of experiment: Induction of cell membrane permeability Staphylococcus epidermidis clinical isolate 23 assessed as depolarized cells at 0.8 ug/ml by Texas Red-H/FITC-H staining based flow cytometry (reference value: 2.7%). Particulars: dose 0.8 µg/ml. The format is subcellular. A digest of the protocol:
(§3)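 Clinical S. epidermidis no. 23 cells were first stained with DiOC2, then treated with compound. Membrane potential was read by flow cytometry within 15 min: red marks polarized cells, green marks depolarized cells. Controls were DiOC2-only cells (negative), CCCP (positive), and daptomycin at 0.4 μg/mL as a depolarizing reference.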

The test system of data set [12] is Cell membrane. In words: Induction of cell membrane permeability Staphylococcus epidermidis clinical isolate 23 assessed as depolarized cells at 1.6 ug/ml by Texas Red-H/FITC-H staining based flow cytometry (reference value: 2.7%). The format is subcellular. Particulars: dose 1.6 µg/ml. A digest of the protocol: (§4)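 Cells stained with DiOC2, then exposed to test agent (0.8, 1.6, 3.125 μg/mL tested); CCCP positive control, daptomycin 0.4 μg/mL reference depolarizer, DiOC2-only negative control. Membrane potential read by flow cytometry as red (polarized) versus green (depolarized) cell populations; depolarization assessed within 15 min.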

Data set [13] deals with Cell membrane. As to the kind of experiment: Induction of cell membrane permeability Staphylococcus epidermidis clinical isolate 23 assessed as residual polarized cells at 0.8 ug/ml by Texas Red-H/FITC-H staining based flow cytometry (reference value: 69.6%). The format is subcellular. The settings on record: dose 0.8 µg/ml. A digest of the protocol:
as §3

The test system of data set [14] is Cell membrane. In words: Induction of cell membrane permeability Staphylococcus epidermidis clinical isolate 23 assessed as residual polarized cells at 1.6 ug/ml by Texas Red-H/FITC-H staining based flow cytometry (reference value: 69.6%). In kind it is subcellular. The settings on record: dose 1.6 µg/ml. A digest of the protocol: as §4
Data set [15] concerns Staphylococcus epidermidis. As to the kind of experiment: Bacteriostatic activity Staphylococcus epidermidis clinical isolate 44 at 0.4 to 25 ug/ml measured upto 1000 mins by broth microdilution method. The format is functional, organism-based. The settings on record: dose 0.4-25 µg/ml.
In data set [16] the test system is Staphylococcus epidermidis. As to the kind of experiment: Antibiofilm activity against Staphylococcus epidermidis clinical isolate 25 assessed as inhibition of biofilm formation measured after 24 hrs by confocal laser scanning microscopy analysis. The format is functional. A digest of the protocol:
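Clinical S. epidermidis strain no. 25 biofilm exposed to compound for 24 h, stained with FilmTracer SYPRO Ruby biofilm matrix stain, and imaged by confocal microscopy. Untreated compact biofilm served as control.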

For data set [17], the system named is Cell membrane. In words: Induction of cell membrane permeability Staphylococcus epidermidis clinical isolate 23 assessed as depolarized cells at 3.125 ug/ml by Texas Red-H/FITC-H staining based flow cytometry (reference value: 2.7%). In kind it is subcellular. The settings on record: dose 3.125 µg/ml. A digest of the protocol: as §3

Turning to `CCCCCCCCCC(=O)N[C@@H](Cc1c[nH]c2ccccc12)C(=O)N[C@H](CC(N)=O)C(=O)N[C@@H](CC(=O)O)C(=O)N[C@@H]1C(=O)NCC(=O)N[C@@H](CCCN)C(=O)N[C@@H](CC(=O)O)C(=O)N[C@H](C)C(=O)N[C@@H](CC(=O)O)C(=O)NCC(=O)N[C@H](CO)C(=O)N[C@@H]([C@H](C)CC(=O)O)C(=O)N[C@@H](CC(=O)c2ccccc2N)C(=O)O[C@@H]1C`, the Activity is 7.2% in the data set with Cell membrane [1] and 1.3% in the data set on Cell membrane [2].
`N#CC(C#N)=NNc1cccc(Cl)c1`: the Activity in the data set on Cell membrane [3] was found to be 73.4%; with Cell membrane [4], 0.1%.
`O=S(=O)(NC1CCN(CCC(Oc2ccc(C(F)(F)F)cc2)c2ccccc2)CC1)c1cccc(Cl)c1` (racemic): the MBEC90 result in data set [5] is “>=125 ug ml-1”. Further, the selectivity ratio in [6] came to 0.7; in data set [7], 2; in data set [8], 0.4. Besides, the MBIC90 entry in [9] is recorded as “>=125 ug ml-1”.
`O=S(=O)(NC1CCN(CCC(Oc2ccc(C(F)(F)F)cc2)c2cccs2)CC1)c1cccc(Cl)c1` (racemic): the MBEC90 result in data set [5] is “>=125 ug ml-1”. The selectivity ratio was determined as 2.8 in data set [6], 2 in [7] and 1 in data set [8]. In data set [9], the MBIC90 entry is given as “>=125 ug ml-1”.
Take `O=S(=O)(NC1CCN(CCC(Oc2cccc(C(F)(F)F)c2)c2ccccc2)CC1)c1cccc(Cl)c1` (racemic): the MIC in the data set with Escherichia coli, in the data set on Pseudomonas aeruginosa and with Acinetobacter baumannii was at least 25 µg/mL throughout.
Take `O=S(=O)(NC1CCN(CCC(Oc2ccc(C(F)(F)F)cc2)c2cccs2)CC1)c1cccc(C(F)(F)F)c1` (racemic): the MIC in data set [10] amounted to 0.2 µg/mL (≈ 0.337 µM).
`O=C(Nc1cccc(Cl)c1)NC1CCN(CCC(Oc2ccc(C(F)(F)F)cc2)c2cccs2)CC1` (racemic): the Activity is 34.7% with Cell membrane [11]; 72.4% in the data set with Cell membrane [12]; 43.5% with Cell membrane [13]; 1.9% with Cell membrane [14]; 55.2% with Cell membrane [17]. Also, in data set [5], the MBEC90 was 31.25 µg/mL. In addition, the MIC with Escherichia coli, in the data set on Pseudomonas aeruginosa and in the data set with Acinetobacter baumannii was over 50 µg/mL throughout. Besides, the result in [15] was Active. In addition, in [16], the MBIC amounted to 7.8 µg/mL. Further, the selectivity ratio in data set [6] is 15.3; in data set [7], 2; in data set [8], 7.5. Further, the MBIC90 in data set [9] amounted to 31.25 µg/mL.
In the case of `O=S(=O)(NC1CCN(CCC(Oc2ccc(C(F)(F)F)cc2)c2cccs2)CC1)c1cccc(Br)c1` (racemic), the MIC in data set [10] was 0.4 µg/mL (≈ 0.663 µM).
With `CC(=O)NC[C@H]1CN(c2ccc(N3CCOCC3)c(F)c2)C(=O)O1` [LINEZOLID], the MBEC90 in data set [5] is 50 µg/mL. In [15], the result was Active. For the same compound, in data set [6], the selectivity ratio came out at 7.3. For the same compound, the MBIC90 in data set [9] came to 50 µg/mL.

The values above are taken from ChEMBL document CHEMBL5344467, “Improving Activity of New Arylurea Agents against Multidrug-Resistant and Biofilm-Producing Staphylococcus epidermidis” (ACS Med Chem Lett, 2024).
